Consider 24 compounds from ChEMBL document CHEMBL1156172, “Substituted hydrazinecarbothioamide as potent antitubercular agents: synthesis and quantitative structure-activity relationship (QSAR)” (2010).

Molecules are shown by their SMILES. ≈ marks a conversion by molar mass, not a printed value. A value given as a limit tells only on which side of the number the result lay.

The assay concerns Mycobacterium tuberculosis. Description: Antituberculosis activity against Mycobacterium tuberculosis H37Rv after 4 weeks by agar slant proportion method. Format: functional. The conditions noted are these: for MIC: Mycobacterium tuberculosis, H37Rv, 672 h. In outline:
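M. tuberculosis H37Rv inoculated onto drug-containing slants at 105 bacilli per tube, then incubated 4 weeks at 37 °C (proportion method). MIC taken as the lowest concentration of compound giving no visible growth of the inoculated bacilli; reported in μg/mL.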

Broadly, the MIC is the lowest concentration found to suppress growth. Low readings indicate greater potency, high ones weaker potency. On to `C/C(=N\NC(=S)Nc1ccc(I)cc1)c1ccc(Br)cc1`, for which the “-logMIC” value is listed as 0.097 and the MIC stood at 0.8 µg/mL (≈ 1.69 µM). Turning to `NNC(=O)c1ccncc1` [ISONIAZID], the MIC was determined as 0.02 µg/mL (≈ 0.146 µM). In the case of `C/C(=N\NC(=S)Nc1cccc(C)c1)c1ccc([N+](=O)[O-])cc1`, the minimum inhibitory concentration (MIC) was greater than 12.5 µg/mL. In turn, `CC[C@@H](CO)NCCN[C@@H](CC)CO` [ETHAMBUTOL] yielded an MIC of 0.1 µg/mL (≈ 0.489 µM). Consider `C/C(=N\NC(=S)Nc1cc(C)ccn1)c1ccc(Br)cc1`, for which the “-logMIC” value was 0.398 and 0.4 µg/mL (≈ 1.1 µM) was the least that counted as inhibitory (MIC). In the case of `COc1ccc(NC(=S)N/N=C(\C)c2ccc(Br)cc2)cc1`, the “-logMIC” value worked out at 0.097 and it took 0.8 µg/mL (≈ 2.11 µM) to inhibit growth (MIC). Take `C/C(=N\NC(=S)Nc1cc(C)ccn1)c1ccc([N+](=O)[O-])cc1`: the “-logMIC” value is on record as -0.494 and the MIC amounted to 3.12 µg/mL (≈ 9.47 µM).

`C/C(=N\NC(=S)NN1CCN(c2ccccc2Cl)CC1)c1ccc(Br)cc1` returned a minimal inhibitory concentration (MIC) of 3.12 µg/mL (≈ 6.68 µM). As for `CC(=O)C1(c2ccccc2)CCN(NC(=S)N/N=C(\C)c2ccc(Br)cc2)CC1`, the “-logMIC” value is on record as 0.097 and the minimum inhibitory concentration (MIC) worked out at 0.8 µg/mL (≈ 1.69 µM). Consider `COc1ccc(NC(=S)N/N=C(\C)c2ccc([N+](=O)[O-])cc2)cc1`, for which the minimum inhibitory concentration (MIC) is greater than 12.5 µg/mL. In the case of `C/C(=N\NC(=S)Nc1ccc(Br)cc1)c1ccc([N+](=O)[O-])cc1`, the “-logMIC” value is -0.796 and the minimum inhibitory concentration (MIC) was 6.25 µg/mL (≈ 15.9 µM).

Take `C/C(=N\NC(=S)NNC(=O)c1cccnc1)c1ccc(Br)cc1`: the “-logMIC” value is listed as -0.796 and inhibition of growth (MIC) required 6.25 µg/mL (≈ 15.9 µM). On to `C/C(=N\NC(=S)Nc1ccccc1[N+](=O)[O-])c1ccc(Br)cc1`, for which the “-logMIC” value came to 0.398 and inhibition of growth (MIC) required 0.4 µg/mL (≈ 1.02 µM). Turning to `C/C(=N\NC(=S)Nc1ccccc1F)c1ccc(Br)cc1`, the MIC was 3.12 µg/mL (≈ 8.52 µM).

For the compound `C/C(=N\NC(=S)Nc1cccc(Cl)c1Cl)c1ccc(Br)cc1`, the “-logMIC” value is recorded as 0.398 and the minimal inhibitory concentration (MIC) came to 0.4 µg/mL (≈ 0.959 µM). The compound `C/C(=N\NC(=S)Nc1ccc(I)cc1)c1ccc([N+](=O)[O-])cc1` returned an MIC greater than 12.5 µg/mL. Take `C/C(=N\NC(=S)Nc1ccncc1C)c1ccc(Br)cc1`: the minimum inhibitory concentration (MIC) is greater than 12.5 µg/mL. Still for that read-out and setting: the result for `C/C(=N\NC(=S)Nc1cccc(Cl)c1Cl)c1ccc([N+](=O)[O-])cc1` reads greater than 12.5 µg/mL; that for `C/C(=N\NC(=S)NNc1ccc(C)cc1)c1ccc(Br)cc1`, 1.56 µg/mL (≈ 4.13 µM). On to `C/C(=N\NC(=S)Nc1ccc(Br)cc1)c1ccc(Br)cc1`, for which the “-logMIC” value was determined as 0.097 and the minimum inhibitory concentration (MIC) was 0.8 µg/mL (≈ 1.87 µM).

Turning to `COc1ccc(NNC(=S)N/N=C(\C)c2ccc(Br)cc2)cc1`, the “-logMIC” value is given as -0.193 and it took 1.56 µg/mL (≈ 3.97 µM) to inhibit growth (MIC). `C/C(=N\NC(=S)NN)c1ccc(Br)cc1` gave an MIC greater than 12.5 µg/mL. The same measure, in the same setting: the result for `C/C(=N\NC(=S)Nc1ccncc1)c1ccc(Br)cc1` reads greater than 12.5 µg/mL; that for `C/C(=N\NC(=S)Nc1ccccc1F)c1ccc([N+](=O)[O-])cc1`, greater than 12.5 µg/mL.
